Source: PubChem BioAssay (Sanford-Burnham Center for Chemical Genomics)
A selection: hits, their analogues and other compounds. The true share with any hit is near 2.3%.
SUMO1 PPI mod – modulators of human SUMO1-mediated protein-protein interactions. P63165. inhibition, % at 20 µM. AID 602429. SUMO1 binding to a labelled peptide, TR-FRET, 1 h. 0.33% of 360,000 active; in the data active = inhibition above about 37%
Target sequence (P63165 whole entry, looked up): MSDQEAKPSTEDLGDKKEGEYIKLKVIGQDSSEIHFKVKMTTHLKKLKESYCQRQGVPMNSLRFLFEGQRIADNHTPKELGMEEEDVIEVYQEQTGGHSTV
LMPTP block – LMPTP (human) inhibition; P24666; recombinant LMPTP-A, OMFP fluorogenic substrate, fluorescence intensity; inhibition, % at 20 µM; 0.22% of 360,000 active; AID 651560;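 active = compounds that cut the enzyme signal by at least half of the control window in the single-dose screen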;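 also: plate controls were DMSO wells with enzyme plus substrate for no effect and substrate without enzyme for full effect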
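Test system – LMPTP-A phosphatase enzyme · Quantity – 0.625 nM LMPTP-A final · Reagent – OMFP substrate, 400 µM final · Dosing – one test concentration per compound, 20 µM, with 3% DMSO overall · Timing – 50 min enzyme reaction at room temperature, protected from light · Detection – fluorescence intensity · Controls – substrate-only low control, DMSO enzyme-plus-substrate high control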
Scp1 inh – Scp-1 (human) phosphatase inhibition; Q9GZU7; Recombinant Scp1, phosphopeptide, malachite green phosphate absorbance; inhibition, % at 20 µM; 0.88% of 340,000 active;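 active = inhibition above about 50% at 20 µM, limit read from the data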;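 also: plate controls were DMSO wells with enzyme for no effect and wells lacking enzyme for full effect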
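Test system: SCP-1 phosphatase catalytic domain, residues 76-261; measured by: colorimetric phosphate reagent with accelerator and stabiliser, absorbance at 630 nm; timing: enzyme reaction 45 min at room temperature, colour 5 min, stabilisation 30 min; also added: Phosphorylated 17-residue peptide substrate; compound dosing: one concentration, 20 µM, with 1.0% DMSO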
NadD block – NadD (S. aureus) enzyme inhibition; purified NadD enzyme, colorimetric absorbance read-out; inhibition, % at 20 µM; 0.78% of 360,000 active; AID 602399; in the data active = inhibition above about 26%
STEP inh – blocks human striatal-enriched tyrosine phosphatase. P54829. recombinant STEP, OMFP fluorogenic substrate, fluorescence. inhibition, % at 20 µM. 0.25% of 360,000 active. AID 588621;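 active = inhibition at 20 µM, scaled per plate between control wells, above about 37%, limit read from the data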;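 also: 0% = DMSO with enzyme and substrate and 100% = substrate only without enzyme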
Target sequence (P54829 whole entry, looked up): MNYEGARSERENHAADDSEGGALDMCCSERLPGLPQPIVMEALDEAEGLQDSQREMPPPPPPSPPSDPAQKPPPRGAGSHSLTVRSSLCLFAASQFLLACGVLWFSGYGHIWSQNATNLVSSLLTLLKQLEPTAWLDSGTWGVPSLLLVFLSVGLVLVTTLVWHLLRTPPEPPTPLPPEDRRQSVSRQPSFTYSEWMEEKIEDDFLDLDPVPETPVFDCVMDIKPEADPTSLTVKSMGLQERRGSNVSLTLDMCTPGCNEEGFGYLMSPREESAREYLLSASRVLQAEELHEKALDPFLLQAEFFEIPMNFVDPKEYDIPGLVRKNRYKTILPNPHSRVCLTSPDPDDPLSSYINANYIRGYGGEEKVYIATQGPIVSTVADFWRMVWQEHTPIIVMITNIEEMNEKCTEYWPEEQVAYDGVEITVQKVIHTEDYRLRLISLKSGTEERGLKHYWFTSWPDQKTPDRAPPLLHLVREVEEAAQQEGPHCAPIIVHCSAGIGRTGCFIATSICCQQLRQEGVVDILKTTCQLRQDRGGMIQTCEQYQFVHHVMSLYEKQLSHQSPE
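Material: STEP (striatal-enriched tyrosine phosphatase) enzyme, cell-free | Medium: 50 mM Bis-Tris pH 6.0 with 2.5 mM DTT and 0.005% Tween 20 | Read-out: Percent inhibition scaled to no-enzyme and uninhibited-enzyme controls, plate-pattern corrected | Signal: Fluorescence read at 480 nm ex / 540 nm em | Times: 20 min reaction, room temperature, in the dark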
DNMT1 block – blocks human DNA methyltransferase DNMT1. P26358. DNMT1 molecular beacon, Hinp1I cleavage, fluorescence. inhibition (reported as % activation of signal), % at 10 µM. 0.83% of 360,000 active; in the data active = inhibition above about 50%
The depositor's hits bear a star; · = no result given; + = active, no number; ! = not confirmed by another sample.

SMILES | SUMO1 PPI mod | LMPTP block | Scp1 inh | NadD block | STEP inh | DNMT1 block
Nc1ncnc2c1ncn2[C@@H]1O[C@H](C(=O)N[C@H]2c3ccccc3C[C@H]2O)[C@@H](O)[C@H]1O | 1 | -1 | · | 1 | 2 | 5
CCCCCCCCCCCCCCCC[N+](C)(C)CCN(Cc1ccc(OC)cc1)c1ncccn1 | 13 | 4 | 47 | 75* | 9 | -168
O=S(=O)(Cc1cc(NCc2ccccc2)nc(-c2ccccn2)n1)c1ccccc1 | 0 | -2 | 1 | 2 | -1 | 1
CSc1ccc(/C=N/Nc2cccc(C(=O)O)c2)cc1 | 70* | 14 | 81* | -1 | 60* | 105*
O=[N+]([O-])c1ccc(/C=C/c2ccc3ccccc3n2)cc1 | -17 | 1 | -2 | 3 | 2 | 16
O=C(NCc1cccc(F)c1)C1CCC(=O)N(CC2CCCCC2)C1 (centres undefined) | 5 | 0 | 1 | -2 | -1 | 0
O=C(COC(=O)c1ccc(O)cc1)NC1CCCCCC1 | -1 | -1 | 3 | 0 | -1 | 1
O=C(Nc1nc(-c2ccccc2)cs1)c1cccnc1 | 1 | -1 | -1 | -3 | 6 | -2
CC1(C)C[C@H](O)[C@]2(CO)CC[C@]3(C)C(=CCC4[C@@]5(C)CC[C@H](O)C(C)(C)C5CC[C@]43C)[C@@H]2C1 (some centres undefined) | 1 | 0 | -1 | 5 | 1 | -20
Nc1sccc1C(=O)N1CCN(c2ccccc2)CC1 | 0 | 0 | · | · | · | ·
CCOc1ccccc1NC(=O)CCc1nnc2ccc(N3CCC(C)CC3)nn12 | 4 | -2 | -5 | -5 | 1 | 98*
COc1ccc(C(CC(=O)N2CCOCC2)c2c(OC)cc(OC)c3ccc(=O)oc23)cc1 (centres undefined) | -9 | 0 | 16 | -5 | 6 | 23
Cn1c(=O)c(N)c2c3c(c(Br)ccc31)C(=O)c1ccccc1-2 | -44 | 6 | -8 | 8 | -65 | 155*
N#Cc1ccsc1NC(=O)CSc1nnc(NC2CC2)s1 | 1 | 0 | · | -2 | 0 | 3
CCOc1cc(CNn2cnnc2SCC(=O)NC(C)(C)C)ccc1OCC(=O)NC(C)(C)C | 5 | 0 | -7 | 0 | 1 | 1
CC[n+]1cc(-c2ccccc2)nc(N2CCOCC2)n1 | -25 | -1 | 99* | 14 | -2 | 6
O=C(O)c1cccc(NC(=O)c2ccc3c(c2)C(=O)N(c2ccccc2)C3=O)c1 | -19 | -2 | -12 | -6 | 1 | -2
O=C(NCc1ccccc1C(F)(F)F)c1cccc2c1C(=O)c1ccc(N3CCC(N4CCCCC4)CC3)cc1S2(=O)=O | 50* | 16 | · | 21 | -5 | -6
Nc1nc(SCC(=O)c2cc3ccccc3o2)n[nH]1 | 40* | 1 | -3 | 4 | -5 | -4
COc1ccc(OC)c(-c2c3cc(O)c(=O)cc-3oc3cc(O)c(O)cc23)c1 | 25 | 78* | 68* | 39* | 16 | 150*
O=C(N=Nc1c(O)[nH]c2ccc(Br)cc12)c1cc(-c2cccc3ccccc23)n[nH]1 | 2 | 3 | -10 | 39* | 2 | -2
COC(=O)C1=C(CCc2ccccc2)NC(=O)NC1c1ccc(Cl)cc1 (centres undefined) | 3 | 2 | 4 | -2 | -3 | -1
CCOC1=C2CN(S(=O)(=O)c3ccc(C)cc3)[C@H](c3cccc4ccccc34)C[C@H]2C(C#N)(C#N)C(C#N)(C#N)C1 | 5 | 1 | · | 30* | -1 | -40
O=C(N/N=C/c1ccc(OC(=O)c2ccco2)cc1)c1ccncc1 | 4 | -1 | -2 | -4 | 1 | 2
Cc1cc(C)n2[nH]c(=O)c(N=Nc3cccc(Cl)c3)c2n1 | -19 | 3 | -12 | 10 | -1 | 8
SMILES | SUMO1 PPI mod | LMPTP block | Scp1 inh | NadD block | STEP inh | DNMT1 block
O=C(CCC(=O)Nc1ccccc1Cl)NN=C1CCCC1 | -3 | -1 | -12 | 2 | -3 | 2
Cc1ccc(N2C(=S)SC3CS(=O)(=O)CC32)cc1 (centres undefined) | 47* | 1 | -5 | -2 | 1 | -1
CCOC(=O)C12CNC(=O)C(C(=O)OCC)(CNC1=O)C2 | 40* | 0 | 6 | -7 | 3 | 1
Fc1ccc(C2=CC(c3ccc(Br)o3)n3ncnc3N2)cc1 (centres undefined) | -16 | 12 | 4 | 7 | -8 | 19
CCN1C(=O)/C(=C\c2cn(-c3ccccc3)nc2-c2cccnc2)SC1=S | 8 | 0 | 6 | 9 | -1 | 53*
O=C(Oc1ccc([N+](=O)[O-])cc1)C1CC(=O)N(c2ccc3c(c2)OCCO3)C1 (centres undefined) | -2 | 4 | 69* | -2 | -1 | 23
COc1ccc(/C=C2\C(=O)N(c3c(Cl)cc(Cl)cc3Cl)N=C2NC(=O)c2cccc([N+](=O)[O-])c2)cc1 | 33 | 4 | -16 | 84* | 8 | -4
CCc1ccc(N=C2NC(=O)/C(=C/c3cc(Br)c(OCC(=O)O)c(OC)c3)S2)cc1 | 18 | 59* | 28 | 24 | 97* | 37
COC(=O)c1ccc2c(c1)C(C)(C)C(/C=C/c1ccc(O)cc1)=[N+]2C | -10 | 7 | 99* | 27 | -6 | -19
O=C(Nc1ccc2c(c1)OCCO2)C(c1ccccc1)n1c(=O)c(-c2ccco2)nc2ccccc21 (centres undefined) | -8 | 2 | · | · | · | ·
COc1ccc(-c2cc(NC(C)=O)c3ncc(-c4ccc(F)cc4)n3c2)cc1OC | -4 | 1 | · | -4 | 1 | -8
CSc1nc(N(C)CCO)c2sc3nc(-c4ccco4)c4c(c3c2n1)CCC4 | 25 | 2 | 79* | 9 | 5 | 37
COC(=O)[C@]12CCCCC=C1N(Cc1cccc3ccccc13)C(=O)[C@H](CC(=O)NCC13CC4CC(CC(C4)C1)C3)C2 | 4 | 4 | · | 13 | · | ·
CCOc1ccccc1-c1c2cc(O)c(=O)cc-2oc2cc(O)c(O)cc12 | -19 | 66* | 33 | 27 | -310 | +
C[C@H](NC(=O)c1cc2c(cn1)[nH]c1ccccc12)C(=O)O | 3 | 2 | -13 | 0 | 90* | 1
Cc1ccc(NC(=O)CCN2CCN(CCO)CC2)cc1Br | 52* | -2 | -8 | -4 | 1 | 1
COCOc1ccc(-c2ncc(OC)nc2NC(=O)c2cc(C)oc2C)cc1 | 0 | -1 | · | -5 | -2 | -1
COc1ccc2c(c1)c(CC(=O)NCc1cc([N+](=O)[O-])ccc1O)c(C)n2C(=O)c1ccc(Cl)cc1 | 5 | 2 | -9 | 33* | -1 | -2
CS(=O)(=O)c1ccc(C(=O)OC2CCOC2=O)cc1[N+](=O)[O-] (centres undefined) | -25 | -1 | 30 | 0 | 5 | 68*
